Data published in ChEMBL document CHEMBL2086278, “Synthesis and biological evaluation of ester prodrugs of Benzafibrate as orally active hypolipidemic agents” (Eur J Med Chem, 2012).

Columns and labels:
[1] = system: Mus musculus; experiment: Hypolipidemic activity in Swiss albino mouse assessed as reduction in plasma triglyceride level at 50 mg/kg, po for 8 days measured on day 9 by spectrophotometry relative to control; assay type: functional; set-up: scale not given: the % may be the effect or the level left
How it was run: (§1)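 Male Swiss albino mice, 21–30 g, chow fed, acclimatised 1 week; n = 10/group. Oral gavage 50 mg/kg/day for 8 days, suspended in Tween-80 5 µL/mL in 0.5% CMC (10 mL/kg); vehicle controls. Fasted 12 h; day 9 blood taken 1 h post-dose under mild ether. Plasma (4000 rpm, 10 min) TG/TC by spectrophotometric kit; % fall vs control; mean ± SE, ANOVA with Dunnett's.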

[2] = system: Mus musculus; experiment: Hypolipidemic activity in Swiss albino mouse assessed as reduction in plasma total cholesterol level at 50 mg/kg, po for 8 days measured on day 9 by spectrophotometry relative to control; assay type: functional; set-up: scale not given: the % may be the effect or the level left; how it was run: as §1
[3] = Octanol-phosphate buffer partition coefficient, log P of the compound at pH 7.4 by HPLC analysis; assay type: physicochemical
How it was run: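 1-Octanol and 0.2 M phosphate buffer pH 7.4, mutually pre-saturated 24 h. Compound shaken between 5 mL of each phase for 60 min at 400 rpm, 25 °C, then centrifuged at 3500 rpm for 5 min. Each phase quantified by HPLC at 254 nm. log P = log of octanol/un-ionized aqueous concentration ratio, mean of triplicate.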

[4] = Aqueous stability of the compound in 0.2 M hydrochloric acid buffer solution at pH 1 at 40 degC after 4 hrs by HPLC analysis; assay type: physicochemical; conditions: pH 1, 4 h
How it was run: (§2)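 10 mg test compound in 10 mL buffer shaken at 400 rpm, 40 °C, 4 h. Buffers: 0.2 M HCl pH 1.0, 0.1 M citric acid pH 3.0, 0.1 M phosphate pH 5.2, 0.2 M phosphate pH 7.4, 0.1 M boric acid pH 9.0. Filtered 0.20 µm; filtrate analysed by HPLC at 254 nm (C-8 column, gradient) for bezafibrate formed / % hydrolysed.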

[5] = Aqueous stability of the compound in 0.1 M citric acid buffer at pH 3 at 40 degC after 4 hrs by HPLC analysis; assay type: physicochemical; conditions: pH 3, 4 h; how it was run: as §2
[6] = Prodrug conversion in 0.1 M phosphate buffer solution assessed as benzofibrate formation at pH 5.2 at 40 degC after 4 hrs by HPLC analysis; assay type: physicochemical; conditions: pH 5.2, 4 h; how it was run: as §2
[7] = Prodrug conversion in 0.2 M phosphate buffer solution assessed as benzofibrate formation at pH 7.4 at 40 degC after 4 hrs by HPLC analysis; conditions: pH 7.4, 4 h
[8] = Prodrug conversion in 0.1 M boric acid buffer solution assessed as benzofibrate formation at pH 9.0 at 40 degC after 4 hrs by HPLC analysis; conditions: pH 9, 4 h
[9] = system: Mus musculus; experiment: Hypolipidemic activity in Swiss albino mouse assessed as reduction in plasma total cholesterol level at 100 mg/kg, po for 8 days measured on day 9 by spectrophotometry relative to control; assay type: functional; set-up: scale not given: the % may be the effect or the level left
How it was run: (§3)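 Dose-response in male Swiss albino mice (21–30 g, chow fed): oral dosing at 10, 30 or 100 mg/kg/day, vehicle Tween-80 in 0.5% CMC. Plasma triglyceride and total cholesterol measured spectrophotometrically with a commercial kit; % fall relative to untreated control.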

[10] = system: Mus musculus; experiment: Hypolipidemic activity in Swiss albino mouse assessed as reduction in plasma triglyceride level at 10 mg/kg, po for 8 days measured on day 9 by spectrophotometry relative to control; assay type: functional; set-up: scale not given: the % may be the effect or the level left; how it was run: as §3
[11] = system: Mus musculus; experiment: Hypolipidemic activity in Swiss albino mouse assessed as reduction in plasma triglyceride level at 30 mg/kg, po for 8 days measured on day 9 by spectrophotometry relative to control; assay type: functional; set-up: scale not given: the % may be the effect or the level left; how it was run: as §3
[12] = system: Mus musculus; experiment: Hypolipidemic activity in Swiss albino mouse assessed as reduction in plasma triglyceride level at 100 mg/kg, po for 8 days measured on day 9 by spectrophotometry relative to control; assay type: functional; set-up: scale not given: the % may be the effect or the level left; how it was run: as §3
[13] = system: Mus musculus; experiment: Hypolipidemic activity in Swiss albino mouse assessed as reduction in plasma total cholesterol level at 10 mg/kg, po for 8 days measured on day 9 by spectrophotometry relative to control; assay type: functional; set-up: scale not given: the % may be the effect or the level left; how it was run: as §3
[14] = system: Mus musculus; experiment: Hypolipidemic activity in Swiss albino mouse assessed as reduction in plasma total cholesterol level at 30 mg/kg, po for 8 days measured on day 9 by spectrophotometry relative to control; assay type: functional; set-up: scale not given: the % may be the effect or the level left; how it was run: as §3

Compound	logD [3]	Stability [4]	Stability [5]	Drug metabolism [6]	Drug metabolism [7]	Drug metabolism [8]	Activity [1]	Activity [2]	Activity [9]	Activity [10]	Activity [11]	Activity [12]	Activity [13]	Activity [14]
CC(C)OC(=O)OC(C)OC(=O)C(C)(C)Oc1ccc(CCNC(=O)c2ccc(Cl)cc2)cc1 (stereo not drawn)							3.9%	-5.6%						
CC(C)(C)C(=O)OCOC(=O)C(C)(C)Oc1ccc(CCNC(=O)c2ccc(Cl)cc2)cc1	5.1	Stable	Stable	1.7 µg/mL	2.2 µg/mL	0.8 µg/mL	18.8%	3.4%						
CC(=O)OC(C)OC(=O)C(C)(C)Oc1ccc(CCNC(=O)c2ccc(Cl)cc2)cc1 (stereo not drawn)	4.5	Stable	Stable	0.2 µg/mL	0.9 µg/mL	6.6 µg/mL	17.2%	4.3%						
CC(C)OC(=O)OCOC(=O)C(C)(C)Oc1ccc(CCNC(=O)c2ccc(Cl)cc2)cc1							3%	3%						

More lines, main results first:

logD [3]	Stability [4]	Stability [5]	Drug metabolism [6]	Drug metabolism [7]	Drug metabolism [8]	Compound	Activity [1]	Activity [2]	Activity [9]	Activity [10]	Activity [11]	Activity [12]	Activity [13]	Activity [14]
3.8	Stable	Stable	0.7 µg/mL	1.8 µg/mL	2.5 µg/mL	CC(=O)OCCOC(=O)C(C)(C)Oc1ccc(CCNC(=O)c2ccc(Cl)cc2)cc1	9.6%	2.4%						
5.1	Stable	Stable	6.3 µg/mL	6.2 µg/mL	8.8 µg/mL	CC(C)(Oc1ccc(CCNC(=O)c2ccc(Cl)cc2)cc1)C(=O)OCCN1CCOCC1	11.8%	3%						
3.1	Stable	Stable	0.2 µg/mL	0.5 µg/mL	2.6 µg/mL	Cc1oc(=O)oc1COC(=O)C(C)(C)Oc1ccc(CCNC(=O)c2ccc(Cl)cc2)cc1	30.2%	13%	4%	3.51%	27.1%	22.3%	4.9%	2%
1.5						CC(C)(Oc1ccc(CCNC(=O)c2ccc(Cl)cc2)cc1)C(=O)O [BEZAFIBRATE]	11.4%	10.4%						
